≈ marks a conversion by molar mass, not a printed value. Calls of active or inactive are those of the source. The calls are words filed in the database; no cut-off is given here.
How the values were obtained:
Staphylococcus aureus [1] = assay: Antibacterial activity against methicillin-resistant Staphylococcus aureus isolate OC8525 harboring wild type quinolone resistance-determining region assessed as log reduction in bacterial growth at 4 times MIC measured at 24 hrs by time-kill assay; assay type: functional
Summary of the method: (§1)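 Time-kill in cation-adjusted Mueller-Hinton broth. […] Samples were taken up to 24 h, serially diluted onto TSA and counted after 20–24 h at 37°C. Result is log10 decrease at 24 h from the starting inoculum; detection limit 100 CFU.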

Streptococcus pneumoniae [2] = assay: Antibacterial activity against erythromycin-resistant Streptococcus pneumoniae by broth microdilution method; assay type: functional, organism-based
Summary of the method: (§2)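 CLSI M07-A7 broth microdilution MIC. Medium was cation-adjusted Mueller-Hinton broth. For S. pneumoniae it was Mueller-Hinton supplemented with 5% lysed horse blood. CLSI quality-control strains were included as appropriate.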

Staphylococcus aureus [3] = assay: Antibacterial activity against methicillin-resistant Staphylococcus aureus isolate OC11223 by broth microdilution method; assay type: functional; summary of the method: as §2
Streptococcus pneumoniae [4] = assay: Antibacterial activity against Streptococcus pneumoniae isolate OC7348 assessed as log reduction in bacterial growth at 2 times MIC measured at 24 hrs by time-kill assay; assay type: functional
Summary of the method: (§3)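 Drug was diluted from 50× stocks made in water or acidified water. Samples were taken at 6 and 24 h and serially diluted onto TSA-5% sheep blood plates. Plates were incubated 20–24 h at 37°C in 5% CO2 before counting CFU. Log10 titer change is given relative to the starting inoculum.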

Enterococcus faecium = assay: Antibacterial activity against Enterococcus faecium by broth microdilution method; assay type: functional
Summary of the method: (§4)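 MICs by CLSI M07-A7 broth microdilution in cation-adjusted Mueller-Hinton medium. For S. pneumoniae the medium was supplemented with 5% lysed horse blood. CLSI quality control strains were run alongside as appropriate.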

[5] = Aqueous solubility of the compound; assay type: physicochemical
Streptococcus pneumoniae [6] = assay: Antibacterial activity against Streptococcus pneumoniae isolate OC7376 assessed as log reduction in bacterial growth at 2 times MIC measured at 6 hrs by time-kill assay; assay type: functional; summary of the method: as §3
Streptococcus agalactiae = assay: Antibacterial activity against Streptococcus agalactiae by broth microdilution method; assay type: functional; summary of the method: as §4
Streptococcus pneumoniae [7] = assay: Antibacterial activity against Streptococcus pneumoniae isolate OC6610 by broth microdilution method; assay type: functional; summary of the method: as §2
Streptococcus pneumoniae [8] = assay: Antibacterial activity against Streptococcus pneumoniae isolate OC5462 assessed as log reduction in bacterial growth at 4 times MIC measured at 24 hrs by time-kill assay; assay type: functional; summary of the method: as §3
Streptococcus pneumoniae [9] = assay: Antibacterial activity against Streptococcus pneumoniae isolate OC6610 assessed as log reduction in bacterial growth at 2 times MIC measured at 6 hrs by time-kill assay; assay type: functional; summary of the method: as §3
[10] = Antibacterial activity against Streptococcus sp. group C by broth microdilution method; assay type: functional
Summary of the method: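 MICs by broth microdilution following CLSI M07-A7 in cation-adjusted Mueller-Hinton medium, using isolates from the J&JPRD culture collection. CLSI quality control strains were included as appropriate.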

Pseudomonas aeruginosa = assay: Antibacterial activity against Pseudomonas aeruginosa ATCC 27853 by broth microdilution method; assay type: functional; summary of the method: as §4
Streptococcus pneumoniae [11] = assay: Antibacterial activity against Streptococcus pneumoniae isolate OC7189 assessed as log reduction in bacterial growth at 4 times MIC measured at 6 hrs by time-kill assay; assay type: functional; summary of the method: as §3
Streptococcus pneumoniae [12] = assay: Antibacterial activity against Streptococcus pneumoniae R6 by agar dilution method; assay type: functional
Summary of the method: (§5)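 MICs for the resistance-selection studies were determined by CLSI agar dilution on Mueller-Hinton medium. For S. pneumoniae the medium was supplemented with 5% lysed horse blood. For MRSA fluctuation-assay strains an arithmetic agar dilution scheme was used for a more precise MIC.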

Streptococcus pneumoniae [13] = assay: Antibacterial activity against Streptococcus pneumoniae isolate OC7189 assessed as log reduction in bacterial growth at 2 times MIC measured at 24 hrs by time-kill assay; assay type: functional; summary of the method: as §3
Streptococcus pneumoniae [14] = assay: Antibacterial activity against Streptococcus pneumoniae isolate OC6790 assessed as log reduction in bacterial growth at 2 times MIC measured at 24 hrs by time-kill assay; assay type: functional; summary of the method: as §3
Staphylococcus aureus [15] = assay: Antibacterial activity against methicillin-, ciprofloxacin-resistant Staphylococcus aureus by broth microdilution method; assay type: functional; summary of the method: as §2
Streptococcus pneumoniae [16] = assay: Antibacterial activity against Streptococcus pneumoniae isolate OC6585 assessed as log reduction in bacterial growth at 4 times MIC measured at 24 hrs by time-kill assay; assay type: functional; summary of the method: as §3
Streptococcus pneumoniae [17] = assay: Antibacterial activity against Streptococcus pneumoniae isolate OC7368 by broth microdilution method; assay type: functional; summary of the method: as §2
Streptococcus pneumoniae [18] = assay: Antibacterial activity against Streptococcus pneumoniae isolate OC7368 assessed as log reduction in bacterial growth at 2 times MIC measured at 24 hrs by time-kill assay; assay type: functional; summary of the method: as §3
Streptococcus pneumoniae [19] = assay: Antibacterial activity against Streptococcus pneumoniae isolate OC5462 assessed as log reduction in bacterial growth at 4 times MIC measured at 6 hrs by time-kill assay; assay type: functional; summary of the method: as §3
Staphylococcus aureus [20] = assay: Antibacterial activity against methicillin-resistant Staphylococcus aureus isolate OC8530 harboring gyrA S84L and parC I143V mutant gene assessed as log reduction in bacterial growth at 4 times MIC measured at 24 hrs by time-kill assay; assay type: functional; summary of the method: as §1
[21] = Distribution coefficient, log D of the compound; assay type: physicochemical; details: octanol/water
Staphylococcus aureus [22] = assay: Antibacterial activity against methicillin-resistant Staphylococcus aureus isolate OC17042 harboring gyrA S84L/G106D, parC S80F and parE D732N mutant gene assessed as log reduction in bacterial growth at 2 times MIC measured at 24 hrs by time-kill assay; assay type: functional
Summary of the method: (§6)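 Overnight MRSA cultures were diluted into fresh cation-adjusted Mueller-Hinton broth to about 5 × 10^6 CFU/ml. […] Samples were plated serially diluted on trypticase soy agar, and CFU were counted after 20-24 h at 37°C. Value is the log10 decrease at 24 h from the starting inoculum; detection limit 100 CFU.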

Streptococcus pneumoniae [23] = assay: Antibacterial activity against Streptococcus pneumoniae OC6755 harboring gyrA S81F and parC S79Y mutant gene by agar dilution method; assay type: functional; summary of the method: as §5
[24] = tested on: Staphylococcus epidermidis; assay: Antibacterial activity against methicillin-, ciprofloxacin-resistant Staphylococcus epidermidis by broth microdilution method; assay type: functional
Staphylococcus aureus [25] = assay: Antibacterial activity against methicillin-resistant Staphylococcus aureus isolate OC11696 assessed as log reduction in bacterial growth at 2 times MIC measured at 24 hrs by time-kill assay; assay type: functional; summary of the method: as §6
Haemophilus influenzae = assay: Antibacterial activity against Haemophilus influenzae by broth microdilution method; assay type: functional; summary of the method: as §4
Moraxella catarrhalis = assay: Antibacterial activity against Moraxella catarrhalis by broth microdilution method; assay type: functional; summary of the method: as §4
Streptococcus pneumoniae [26] = assay: Antibacterial activity against Streptococcus pneumoniae isolate OC6790 assessed as log reduction in bacterial growth at 4 times MIC measured at 6 hrs by time-kill assay; assay type: functional; summary of the method: as §3
Proteus mirabilis = assay: Antibacterial activity against Proteus mirabilis by broth microdilution method; assay type: functional; summary of the method: as §4
Streptococcus pneumoniae [27] = assay: Antibacterial activity against Streptococcus pneumoniae isolate OC7368 assessed as log reduction in bacterial growth at 2 times MIC measured at 6 hrs by time-kill assay; assay type: functional; summary of the method: as §3
Staphylococcus aureus [28] = assay: Antibacterial activity against methicillin-resistant Staphylococcus aureus isolate OC4222 harboring gyrA S84L and parC S80F mutant gene by broth microdilution method; assay type: functional; summary of the method: as §2
[29] = tested on: Staphylococcus epidermidis; assay: Antibacterial activity against methicillin-susceptible Staphylococcus epidermidis by broth microdilution method; assay type: functional

SMILES: COc1c(N2CCC/C(=C(\F)CN)C2)c(F)cc2c(=O)c(C(=O)O)cn(C3CC3)c12 [ACORAFLOXACIN]
- deltalog10CFU/ml (Staphylococcus aureus [1]): 5
- Activity (Streptococcus pneumoniae [2]): Active
- MIC (Staphylococcus aureus [3]): 0.008 mg/L (≈ 0.0191 µM)
- deltalog10CFU/ml (Streptococcus pneumoniae [4]): 7
- MIC50 (Enterococcus faecium): 0.5 mg/L (≈ 1.19 µM)
- MIC90 (Enterococcus faecium): 4 mg/L (≈ 9.54 µM)
- solubility [5]: 4.52 mg/mL (≈ 10800 µM)
- deltalog10CFU/ml (Streptococcus pneumoniae [6]): 4.4
- MIC50 (Streptococcus agalactiae): 0.015 mg/L (≈ 0.0358 µM)
- MIC90 (Streptococcus agalactiae): 0.015 mg/L (≈ 0.0358 µM)
- MIC (Streptococcus pneumoniae [7]): 0.5 mg/L (≈ 1.19 µM)
- deltalog10CFU/ml (Streptococcus pneumoniae [8]): 6.8
- deltalog10CFU/ml (Streptococcus pneumoniae [9]): 3.4
- MIC50 [10]: 0.008 mg/L (≈ 0.0191 µM)
- MIC90 [10]: 0.015 mg/L (≈ 0.0358 µM)
- MIC50 (Pseudomonas aeruginosa): 1 mg/L (≈ 2.38 µM)
- MIC90 (Pseudomonas aeruginosa): 2 mg/L (≈ 4.77 µM)
- deltalog10CFU/ml (Streptococcus pneumoniae [11]): 4.2
- MIC (Streptococcus pneumoniae [12]): 0.015 mg/L (≈ 0.0358 µM)
- deltalog10CFU/ml (Streptococcus pneumoniae [13]): 7.5
- deltalog10CFU/ml (Streptococcus pneumoniae [14]): 7.2
- MIC50 (Staphylococcus aureus [15]): 0.25 mg/L (≈ 0.596 µM)
- MIC90 (Staphylococcus aureus [15]): 0.25 mg/L (≈ 0.596 µM)
- deltalog10CFU/ml (Streptococcus pneumoniae [16]): 6.6
- MIC (Streptococcus pneumoniae [17]): 0.12 mg/L (≈ 0.286 µM)
- deltalog10CFU/ml (Streptococcus pneumoniae [18]): 7.2
- deltalog10CFU/ml (Streptococcus pneumoniae [19]): 3.4
- deltalog10CFU/ml (Staphylococcus aureus [20]): 6.3
- logD [21]: 0.37
- deltalog10CFU/ml (Staphylococcus aureus [22]): 3.8
- MIC (Streptococcus pneumoniae [23]): 0.12 mg/L (≈ 0.286 µM)
- MIC50 [24]: 0.12 mg/L (≈ 0.286 µM)
- MIC90 [24]: 0.25 mg/L (≈ 0.596 µM)
- deltalog10CFU/ml (Staphylococcus aureus [25]): 6.5
- MIC (Haemophilus influenzae): 0.008 mg/L (≈ 0.0191 µM)
- MIC50 (Haemophilus influenzae): 0.008 mg/L (≈ 0.0191 µM)
- MIC90 (Haemophilus influenzae): 0.015 mg/L (≈ 0.0358 µM)
- MIC (Moraxella catarrhalis): ≤ 0.015 mg/L
- MIC50 (Moraxella catarrhalis): ≤ 0.015 mg/L
- MIC90 (Moraxella catarrhalis): ≤ 0.015 mg/L
- deltalog10CFU/ml (Streptococcus pneumoniae [26]): 3.6
- MIC50 (Proteus mirabilis): 0.25 mg/L (≈ 0.596 µM)
- MIC90 (Proteus mirabilis): 0.5 mg/L (≈ 1.19 µM)
- deltalog10CFU/ml (Streptococcus pneumoniae [27]): 4
- MIC (Staphylococcus aureus [28]): 0.5 mg/L (≈ 1.19 µM)
- MIC50 [29]: 0.015 mg/L (≈ 0.0358 µM)
- MIC90 [29]: 0.015 mg/L (≈ 0.0358 µM)
